Reference: ChEMBL document CHEMBL1132468, “5-(Tryptophyl)amino-1,3-dioxoperhydropyrido[1,2-c]pyrimidine-based potent and selective CCK(1) receptor antagonists: structural modifications at the tryptophan domain” (J Med Chem, 1999)
Residues, ends and D or L forms follow the SMILES beside them.

Experiments:
Rattus norvegicus [1] = test: Compound (CCK1 antagonist) was administered intraperitoneally for the effect of increase in plasma lipase activity induced by caerulein in rat at the dose of 0.1 mg/kg; assay type: functional; settings: route intraperitoneal
Procedure, shortened: (§1)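 Male Wistar rats (190–210 g), fasted 24 h, given four sc caerulein injections (10 µg/kg) at hourly intervals. Antagonist given ip (0.25 mL/100 g; 0.1 or 1 mg/kg) 30 min before the first caerulein dose. Blood taken 3 h after the last injection. Plasma amylase and lipase measured by commercial kits, in IU/mL. Statistics by ANOVA with Scheffé's test against caerulein alone.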

Rattus norvegicus [2] = test: Compound (CCK1 antagonist) was administered orally for the effect of increase in plasma lipase activity induced by caerulein in rat at the dose of 0.1 mg/kg; assay type: functional; settings: route oral
Procedure, shortened: (§2)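 Caerulein pancreatitis in fasted (24 h) male Wistar rats (190–210 g): four hourly sc injections of 10 µg/kg. Antagonist dosed orally (0.25 mL/100 g; 0.1 or 1 mg/kg) 60 min before the first caerulein injection. Plasma drawn 3 h after the final injection. Amylase and lipase activities read with commercial kits, in IU/mL. Comparisons by ANOVA plus Scheffé's test against caerulein.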

Rattus norvegicus [3] = test: Compound (CCK1 antagonist) was administered orally for the effect of increase in plasma amylase activity induced by caerulein in rat at the dose of 1 mg/kg; assay type: functional; settings: route oral; procedure, shortened: as §2
Rattus norvegicus [4] = test: Compound (CCK1 antagonist) was administered intraperitoneally for the effect of increase in plasma amylase activity induced by caerulein in rat at the dose of 0.1 mg/kg; assay type: functional; settings: route intraperitoneal; procedure, shortened: as §1
Rattus norvegicus [5] = test: Compound (CCK1 antagonist) was administered intraperitoneally for the effect of increase in plasma amylase activity induced by caerulein in rat at the dose of 1 mg/kg; assay type: functional; settings: route intraperitoneal; procedure, shortened: as §1
Rattus norvegicus [6] = test: Compound (CCK1 antagonist) was administered orally for the effect of increase in plasma amylase activity induced by caerulein in rat at the dose of 0.1 mg/kg; assay type: functional; settings: route oral; procedure, shortened: as §2
Rattus norvegicus [7] = test: Compound (CCK1 antagonist) was administered orally for the effect of increase in plasma lipase activity induced by caerulein in rat at the dose of 1 mg/kg; assay type: functional; settings: route oral; procedure, shortened: as §2
Rattus norvegicus [8] = test: Compound (CCK1 antagonist) was administered intraperitoneally for the effect of increase in plasma lipase activity induced by caerulein in rat at the dose of 1 mg/kg; assay type: functional; settings: route intraperitoneal; procedure, shortened: as §1
[9] = target: T1, Cholecystokinin receptor type A (Rattus norvegicus, UniProt P30551); test: Binding affinity by competitive inhibition of the radioligand [3H]pCCK-8 at Cholecystokinin type A receptor from rat pancreas
T1 sequence (P30551 whole entry): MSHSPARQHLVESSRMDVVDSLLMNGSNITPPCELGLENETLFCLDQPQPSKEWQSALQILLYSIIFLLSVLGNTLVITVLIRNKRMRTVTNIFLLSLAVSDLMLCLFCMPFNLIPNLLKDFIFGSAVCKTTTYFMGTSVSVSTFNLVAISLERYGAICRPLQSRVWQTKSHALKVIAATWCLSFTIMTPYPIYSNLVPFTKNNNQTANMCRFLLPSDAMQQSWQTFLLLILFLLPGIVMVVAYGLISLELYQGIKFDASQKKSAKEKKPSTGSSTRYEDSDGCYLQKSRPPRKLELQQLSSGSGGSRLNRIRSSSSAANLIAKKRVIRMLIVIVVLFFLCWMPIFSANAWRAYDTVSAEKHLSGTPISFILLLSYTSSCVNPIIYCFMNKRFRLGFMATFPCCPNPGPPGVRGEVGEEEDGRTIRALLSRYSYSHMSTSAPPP
Procedure, shortened: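 Rat pancreas homogenized in Pipes HCl pH 6.5 with 30 mM MgCl2, centrifuged twice at 50000g, 4 °C. Membranes (0.2 mg protein/tube) incubated with 0.5 nM [3H]pCCK-8 plus bacitracin and soybean trypsin inhibitor (0.2 mg/mL each) for 120 min at 25 °C. Ki from displacement curves by Cheng–Prusoff. Seven concentrations in triplicate, at least three experiments.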

[10] = target: T2, Gastrin/cholecystokinin type B receptor (Rattus norvegicus, UniProt P30553); test: Binding affinity by competitive inhibition of the radioligand [3H]pCCK-8 at Cholecystokinin type B receptor from rat cerebral cortex membrane; assay type: tissue-based
T2 sequence (P30553 whole entry): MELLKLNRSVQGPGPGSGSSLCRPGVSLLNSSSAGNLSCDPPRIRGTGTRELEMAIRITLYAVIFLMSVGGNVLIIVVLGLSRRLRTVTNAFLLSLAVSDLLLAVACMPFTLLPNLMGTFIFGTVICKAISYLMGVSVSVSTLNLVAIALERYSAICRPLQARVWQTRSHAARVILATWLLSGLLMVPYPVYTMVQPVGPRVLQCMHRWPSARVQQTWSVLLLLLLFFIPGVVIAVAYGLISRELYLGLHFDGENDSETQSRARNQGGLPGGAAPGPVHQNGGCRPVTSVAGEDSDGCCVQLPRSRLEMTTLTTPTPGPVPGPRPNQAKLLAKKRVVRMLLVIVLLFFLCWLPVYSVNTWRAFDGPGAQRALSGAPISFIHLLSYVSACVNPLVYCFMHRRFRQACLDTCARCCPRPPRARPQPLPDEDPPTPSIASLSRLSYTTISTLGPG

Rattus norvegicus [11] = test: Compound (CCK1 antagonist) was administered orally for the effect of increase in plasma amylase activity induced by caerulein in rat.; assay type: functional; procedure, shortened: as §2
Rattus norvegicus [12] = test: Compound (CCK1 antagonist) was administered intraperitoneally for the effect of increase in plasma lipase activity induced by caerulein in rat
Rattus norvegicus [13] = test: Compound (CCK1 antagonist) was administered intraperitoneally for the effect of increase in plasma amylase activity induced by caerulein in rat; assay type: functional; procedure, shortened: as §1
Rattus norvegicus [14] = test: Compound (CCK1 antagonist) was administered orally for the effect of increase in plasma lipase activity induced by caerulein in rat; assay type: functional; procedure, shortened: as §2

IC50 [9] [nM] | IC50 [10] [nM] | Structure (SMILES) | also measured
– | – | CN1C(=O)[C@@H](NC(=O)c2cc3ccccc3[nH]2)N=C(c2ccccc2)c2ccccc21 [DEVAZEPIDE] | Increase in plasma lipase (Rattus norvegicus [1]): 125 IU ml-1; Increase in plasma lipase (Rattus norvegicus [2]): 871 IU ml-1; Increase in plasma amylase (Rattus norvegicus [3]): 4578 IU ml-1; Increase in plasma amylase (Rattus norvegicus [4]): 8793 IU ml-1; Increase in plasma amylase (Rattus norvegicus [5]): 3650 IU ml-1; Increase in plasma amylase (Rattus norvegicus [6]): 7733 IU ml-1; Increase in plasma lipase (Rattus norvegicus [7]): 57 IU ml-1; Increase in plasma lipase (Rattus norvegicus [8]): 26 IU ml-1
> 1000 | > 10000 | N#C[C@H](N[C@@H]1CCCN2C(=O)N(Cc3ccccc3)C(=O)C[C@H]12)[C@H](Cc1c[nH]c2ccccc12)NC(=O)OCc1ccccc1 | –
– | > 10000 | CC(C)(C)OC(=O)N1Cc2[nH]c3ccccc3c2CC1C(=O)N[C@@H]1CCCN2C(=O)N(Cc3ccccc3)C(=O)C[C@H]12 (some centres undefined) | –
32.6 | > 10000 | CC(C)(C)OC(=O)N[C@@H](Cc1c[nH]c2ccccc12)[C@@H](C#N)N[C@@H]1CCCN2C(=O)N(Cc3ccccc3)C(=O)CC12 (single isomer, unassigned) | –
– | – | CSCC[C@H](NC(=O)[C@H](Cc1c[nH]c2ccccc12)NC(=O)CNC(=O)[C@@H](NC(=O)[C@H](Cc1ccc(OS(=O)(=O)O)cc1)NC(=O)[C@H](CC(=O)O)NC(=O)[C@H](CCC(N)=O)NC(=O)[C@@H]1CCC(=O)N1)[C@@H](C)O)C(=O)N[C@@H](CC(=O)O)C(=O)N[C@@H](Cc1ccccc1)C(N)=O [CAERULIN] (HELM PEPTIDE1{[Glp].Q.D.[O=C([C@H](Cc1ccc(OS(=O)(=O)O)cc1)N[*:1])[*:2]].T.G.W.M.D.F.[am]}$$$$V2.0) | Increase in plasma amylase (Rattus norvegicus [11]): 39293 IU ml-1; Increase in plasma lipase (Rattus norvegicus [12]): 3100 IU ml-1; Increase in plasma amylase (Rattus norvegicus [13]): 52101 IU ml-1; Increase in plasma lipase (Rattus norvegicus [14]): 2801 IU ml-1
> 1000 | > 10000 | N[C@@H](Cc1c[nH]c2ccccc12)C(=O)N[C@H]1CCCN2C(=O)N(Cc3ccccc3)C(=O)C[C@@H]12 | –
> 1000 | > 10000 | N[C@@H](Cc1c[nH]c2ccccc12)C(=O)N[C@@H]1CCCN2C(=O)N(Cc3ccccc3)C(=O)C[C@H]12 | –
4.43 | > 10000 | CC(C)(C)CC(=O)N[C@@H](Cc1c[nH]c2ccccc12)C(=O)N[C@@H]1CCCN2C(=O)N(Cc3ccccc3)C(=O)CC12 (single isomer, unassigned) | Increase in plasma lipase (Rattus norvegicus [1]): 2956 IU ml-1; Increase in plasma lipase (Rattus norvegicus [2]): 3089 IU ml-1; Increase in plasma amylase (Rattus norvegicus [3]): 46591 IU ml-1; Increase in plasma amylase (Rattus norvegicus [4]): 61102 IU ml-1; Increase in plasma amylase (Rattus norvegicus [5]): 28015 IU ml-1; Increase in plasma amylase (Rattus norvegicus [6]): 51420 IU ml-1; Increase in plasma lipase (Rattus norvegicus [7]): 3375 IU ml-1; Increase in plasma lipase (Rattus norvegicus [8]): 1140 IU ml-1
42.4 | > 10000 | CC(C)(C)OC(=O)N[C@@](C)(Cc1c[nH]c2ccccc12)C(=O)N[C@@H]1CCCN2C(=O)N(Cc3ccccc3)C(=O)C[C@@H]12.CC(C)(C)OC(=O)N[C@@](C)(Cc1c[nH]c2ccccc12)C(=O)N[C@H]1CCCN2C(=O)N(Cc3ccccc3)C(=O)C[C@H]12 (single isomer, unassigned) | –
340 | 3430 | O=C(N[C@@H](Cc1c[nH]c2ccccc12)C(=O)N[C@H]1CCCN2C(=O)N(Cc3ccccc3)C(=O)CC12)OC1C2CC3CC(C2)CC1C3 (single isomer, unassigned) | –
> 1000 | > 10000 | N#C[C@@H](N[C@@H]1CCCN2C(=O)N(Cc3ccccc3)C(=O)C[C@H]12)[C@H](Cc1c[nH]c2ccccc12)NC(=O)OCc1ccccc1 | –
0.91 | > 10000 | CC(C)(C)NC(=O)N[C@@H](Cc1c[nH]c2ccccc12)C(=O)N[C@@H]1CCCN2C(=O)N(Cc3ccccc3)C(=O)CC12 (single isomer, unassigned) | Increase in plasma lipase (Rattus norvegicus [1]): 1667 IU ml-1; Increase in plasma lipase (Rattus norvegicus [2]): 2200 IU ml-1; Increase in plasma amylase (Rattus norvegicus [3]): 19967 IU ml-1; Increase in plasma amylase (Rattus norvegicus [4]): 27103 IU ml-1; Increase in plasma amylase (Rattus norvegicus [5]): 5326 IU ml-1; Increase in plasma amylase (Rattus norvegicus [6]): 28939 IU ml-1; Increase in plasma lipase (Rattus norvegicus [7]): 1062 IU ml-1; Increase in plasma lipase (Rattus norvegicus [8]): 36 IU ml-1
> 1000 | > 10000 | CC(C)(C)OC(=O)N[C@H](CN[C@@H]1CCCN2C(=O)N(Cc3ccccc3)C(=O)C[C@H]12)Cc1c[nH]c2ccccc12 | –
– | > 10000 | CC(C)(C)OC(=O)N[C@](C)(Cc1c[nH]c2ccccc12)C(=O)N[C@@H]1CCCN2C(=O)N(Cc3ccccc3)C(=O)C[C@@H]12.CC(C)(C)OC(=O)N[C@](C)(Cc1c[nH]c2ccccc12)C(=O)N[C@H]1CCCN2C(=O)N(Cc3ccccc3)C(=O)C[C@H]12 | –
65.7 | > 10000 | CC(C)(C)OC(=O)N[C@@H](Cc1ccccc1)C(=O)N[C@@H]1CCCN2C(=O)N(Cc3ccccc3)C(=O)C[C@H]12 | –
> 1000 | > 10000 | O=C(N[C@@H]1CCCN2C(=O)N(Cc3ccccc3)C(=O)C[C@@H]12)c1cc2ccccc2[nH]1.O=C(N[C@H]1CCCN2C(=O)N(Cc3ccccc3)C(=O)C[C@H]12)c1cc2ccccc2[nH]1 | –
486 | 4390 | O=C(N[C@H]1CCCN2C(=O)N(Cc3ccccc3)C(=O)C[C@@H]12)[C@H](Cc1c[nH]c2ccccc12)NC(=O)C12CC3CC(CC(C3)C1)C2 | –
7.69 | > 10000 | CC(C)(C)OC(=O)N[C@@H](Cc1c[nH]c2ccccc12)[C@H](C#N)N[C@@H]1CCCN2C(=O)N(Cc3ccccc3)C(=O)CC12 (single isomer, unassigned) | –
> 1000 | > 10000 | CC(C)(C)OC(=O)N1Cc2[nH]c3ccccc3c2CC1C(=O)N[C@H]1CCCN2C(=O)N(Cc3ccccc3)C(=O)C[C@@H]12 (some centres undefined) | –

Structure (SMILES) | IC50 [9] [nM] | IC50 [10] [nM] | also measured
CC(C)(C)OC(=O)N[C@@H](Cc1c[nH]c2ccccc12)C(=O)N[C@@H]1CCCN2C(=O)N(Cc3ccccc3)C(=O)CC12 (single isomer, unassigned) [IQM-95333] | 1.59 | > 10000 | Increase in plasma lipase (Rattus norvegicus [1]): 1943 IU ml-1; Increase in plasma lipase (Rattus norvegicus [2]): 2837 IU ml-1; Increase in plasma amylase (Rattus norvegicus [3]): 31205 IU ml-1; Increase in plasma amylase (Rattus norvegicus [4]): 35985 IU ml-1; Increase in plasma amylase (Rattus norvegicus [5]): 2721 IU ml-1; Increase in plasma amylase (Rattus norvegicus [6]): 37753 IU ml-1; Increase in plasma lipase (Rattus norvegicus [7]): 1948 IU ml-1; Increase in plasma lipase (Rattus norvegicus [8]): 112 IU ml-1
CC(C)(C)OC(=O)N[C@@H](Cc1c[nH]c2ccccc12)C(=O)N[C@H]1CCCN2C(=O)N(Cc3ccccc3)C(=O)C[C@@H]12 | 22.7 | 6150 | –
O=C(Cc1c[nH]c2ccccc12)N[C@H]1CCCN2C(=O)N(Cc3ccccc3)C(=O)C[C@@H]12.O=C(N[C@@H]1CCCN2C(=O)N(Cc3ccccc3)C(=O)C[C@H]12)c1c[nH]c2ccccc12 | > 1000 | > 10000 | –
